From ChEMBL document CHEMBL1128357, “Synthesis and biological properties of water-soluble p-boronophenylalanine derivatives. Relationship between water solubility, cytotoxicity, and cellular uptake” (J Med Chem, 1995)
In brackets after ≈: the same amount, converted by molar mass.

What was measured:
[1] = test system: TIG-1-20; assay: Cytotoxicity of compound towards TIG-1-20 hybrobrast cells, expressed as survival ratio of cells; assay type: functional, Homo sapiens
[2] = Solubility in water at room temperature; assay type: physicochemical; settings: read-out: S
Procedure, shortened: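 Excess boron compound was dissolved, and the undissolved material was removed by membrane filtration. Boron concentration of the saturated solution was measured by ICP-AES. Three replicates, mean ± SE.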

[3] = test system: B16; assay: Cytotoxicity of compound towards B-16 melanoma cells, expressed as survival ratio of cells; assay type: functional, Mus musculus

Compound	Survival ratio [1] [%]	solubility [2] [mM]	Survival ratio [3] [%]
NC(Cc1ccc(B(O)O)cc1)C(=O)NC(COC(CO)CO)COC(CO)CO (configuration not stated)	73	1200 (≈ 516 mg/mL)	62
NC(Cc1ccc(B(O)O)cc1)C(=O)NCCO (configuration not stated)	66	600 (≈ 151 mg/mL)	60
NC(Cc1ccc(B(O)O)cc1)C(=O)NC(CO)CO (configuration not stated)	71	660 (≈ 186 mg/mL)	60
NC(Cc1ccc(B(O)O)cc1)C(=O)O (configuration not stated)	20	7.7 (≈ 1.61 mg/mL)	20
